From the RNAGym collection of RNA variant scans (doi:10.1126/science.aae0568)
Variants at the floor of the assay were thinned out.

B1: tRNA (parent)
chain: GUUCCGUUGGCGUAAUGGUAACGCGUCUCCCUCCUAAGGAGAAGACUGCGGGUUCGAGUCCCGUACGGAACG

Variants of: B1
Experiment: yeast fitness relative to wild type (ratio to wild type); higher = fitter; tRNA-Arg(CCU), competitive growth, 37 C, YPD
How it was run: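 Variants of the tRNA-Arg(CCU) gene were chemically synthesised with a 3% per-site mutation rate across 69 sites and placed at the native genomic locus in Saccharomyces cerevisiae. Six parallel replicates of the pooled strains were competed in YPD at 37°C for 24 hours, and gene amplicons from the start and end populations were read by 100-nucleotide paired-end sequencing. Darwinian fitness relative to wild type was derived from changes in genotype frequencies. Genotypes required ≥ 100 starting reads, and estimates < 0.5 were set to 0.5.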

Variant | yeast fitness
C4G G9A G18C C31U U47G | ≤ 0.5
C4G G18C C33G G41A C55G | ≤ 0.5
C4G C49U U54G | ≤ 0.5
C4G G6C U8G G17A G23A A45G A70C | ≤ 0.5
C4G C27A C31U | ≤ 0.5
C4G C55G G63A | 0.558
C4G C30G C33A | ≤ 0.5
C4G C29A C46A | ≤ 0.5
C4G U8C C24G A42C G67A | 0.558
C4G U13C G39C | ≤ 0.5
C4G G10C G12C A21C G48C | ≤ 0.5
C4G U8A G18C U32A U47C | 0.574
C4G G9C C22A C62A C66G | ≤ 0.5
C4G U8C C11G C46U | ≤ 0.5
C4G C29A U32A A45C A65C | ≤ 0.5
C4G U7C A14C C30U A40U C49U | ≤ 0.5
C4G G6A A69U | 0.667
C4G G23A C24A C31A A36G | ≤ 0.5
C4G C30G A42U C55U C66A | ≤ 0.5
C4G G10U A20U C34G A37G C66U | ≤ 0.5
C4G G6C U8G G17A G23A C46G C60A | 0.567

Variant | yeast fitness
C4G G18C C46G | ≤ 0.5
C4G C49U G52A C60G | ≤ 0.5
C4G G6A G10C U19A C24G A43G C61G A70U | ≤ 0.5
C4G U7A G10C A20C | ≤ 0.5
C4G C30G G58A | ≤ 0.5
C4G G9C C22A G67A | ≤ 0.5
C4G G17A A36G C46U | ≤ 0.5
C4G C34A | 0.762
C4G U13C A45U G56C | ≤ 0.5
C4G G38A C55U | ≤ 0.5
C4G U7G C60A C62U G68C | ≤ 0.5
C4G U13C A15G G48A C61A | 0.672
C4G G10U A14U C24U C33U G52A C66U | ≤ 0.5
C4G G6A A21C | 0.701
C4G G12A C24U | ≤ 0.5
C4G G44A | 0.726
C4G G44C | 0.826
C4G G9A A21C C22A | ≤ 0.5
C4G U7G G12C A20U C49U U54A C55U A70C | ≤ 0.5
C4G U8A G12A A42G G44A U64C | ≤ 0.5
C4G U8G A21C | ≤ 0.5

Variant | yeast fitness
C4G C30G G50U C66U | 0.588
C4G U7A G9A C11U C55U | ≤ 0.5
C4G G18C A57U | ≤ 0.5
C4G U7G G12C A20U U28G | ≤ 0.5
C4G G6C A21C C31U U35A U47G | 0.569
C4G G9C G41A C61U | ≤ 0.5
C4G G48C G51C A57U G68C | 0.55
C4G U7G G12C A20U U32A | ≤ 0.5
C4G C62A C66U | 0.704
C4G G18C U64A | ≤ 0.5
C4G C34G A43G A57C | ≤ 0.5
C4G U7G G12C A20U | ≤ 0.5
C4G C30A C62U | 0.526
C4G C30A C62A | ≤ 0.5
C4G C62A | 0.67
C4G C34U C55A G68C | ≤ 0.5
C4G G9C G41A C55U U59A | ≤ 0.5
C4G U8G G18C C49U G58A G67A | ≤ 0.5
C4G G6A C24U A40U A65C A69U | 0.815
C4G C60U G63C G68A | ≤ 0.5
C4G G17C C22G | ≤ 0.5

Variant | yeast fitness
C4G G18C C62G | ≤ 0.5
C4G U7A C22U C66A | ≤ 0.5
C4G G9C C22A A69U | 0.525
C4G G56C | 0.699
C4G G10A C27G A45U C49G C55A | 0.617
C4G C33G A36C C66U | ≤ 0.5
C4G G12A G68U | ≤ 0.5
C4G G10C U26C C27G A37G G39A | ≤ 0.5
C4G G51C | 0.647
C4G U16C A45G | 0.597
C4G U8A G12A U35G | ≤ 0.5
C4G G9C C22A G68U | ≤ 0.5
C4G G9A A14G G25C A57C U64A | ≤ 0.5
C4G U16C C27G A40G G48A A57C | 0.572
C4G G23A C29G A37C C61G | ≤ 0.5
C4G G12A C66G | 0.503
C4G U8C U28G C49A C62G | ≤ 0.5
C4G G41C C46A | 0.709
C4G U8G G9A C11U C34G C61A | ≤ 0.5
C4G C33U A45U C60G | ≤ 0.5
